The list is not random: actives were taken first. Their share in the collection is about 3.6%.
VIM-2 inhibitor – VIM-2 metallo-beta-lactamase inhibitors, primary screen, biochemical, epi-absorbance readout, Pseudomonas aeruginosa enzyme. purified VIM-2, nitrocefin hydrolysis, epi-absorbance fluorescence. inhibition, % at 5.6 µM. 290,000 tested, 0.89% active. AID 1527, 2009;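 active = inhibition above the mean of all tested compounds plus 3 SD, cutoff set per screening run, cut at about 7.5% in these data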;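 also: red hydrolysis product quenches plate fluorescence so inhibitors raise well fluorescence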
IMP-1 inhibitor – IMP-1 metallo-beta-lactamase inhibitors, primary screen, biochemical, epi-absorbance readout, Pseudomonas aeruginosa enzyme. inhibition, % at 5.6 µM. metallo-beta-lactamase IMP-1 (Pseudomonas aeruginosa). 290,000 tested, 0.45% active. purified IMP-1, nitrocefin hydrolysis, epi-absorbance fluorescence. AID 1556, 2009;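 active = inhibition above the mean plus 3 SD of all compounds in the same screening run, cut at about 4.5% in these data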
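System: Purified IMP-1 | Read-out basis: Percent enzyme inhibition | Controls: IMP-1 with DMSO as 0%, enzyme-free DMSO as 100% | Replicates: One well per compound | Doses: 5.6 µM nominal single concentration | Detection: Epi-absorbance fluorescence, 480 nm excitation, 530 nm emission | Incubation: 25 °C, 15 min preincubation, 25 min reaction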
pPAFAH FP inh – pPAFAH enzyme inhibitors, primary screen, biochemical, fluorescence polarization, human. 330,000 tested, 1.5% active. recombinant pPAFAH, FP-rhodamine probe fluorescence polarization. inhibition, % at 3.39 µM. Platelet-activating factor acetylhydrolase (Homo sapiens), Q13093;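 active = inhibition above the mean inhibition across the screen plus 3 SD, cut at about 25% in these data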;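 also: inhibitors block binding of the rhodamine activity-based probe so polarization drops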
PAFAH1B3 inh – PAFAH1B3 enzyme inhibitors, primary screen, biochemical, fluorescence polarization, human; recombinant PAFAH1B3, FP-rhodamine probe; inhibition, % at 3.39 µM; 340,000 tested, 0.28% active; AID 492972, 2010;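 active = inhibition above the screen-wide average of all tested compounds plus 3 SD, cut at about 25% in these data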
Target sequence (Q15102 whole entry, looked up): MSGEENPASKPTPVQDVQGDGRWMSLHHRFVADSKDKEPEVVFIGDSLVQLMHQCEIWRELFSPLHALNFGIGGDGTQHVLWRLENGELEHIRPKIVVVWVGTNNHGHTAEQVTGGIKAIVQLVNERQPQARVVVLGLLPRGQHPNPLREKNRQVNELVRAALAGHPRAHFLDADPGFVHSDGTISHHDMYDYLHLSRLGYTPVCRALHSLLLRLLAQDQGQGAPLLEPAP
PAFAH2 FP inh – PAFAH2 enzyme inhibitors, primary screen, biochemical, fluorescence polarization, human; inhibition, % at 3.39 µM; Platelet-activating factor acetylhydrolase 2, cytoplasmic (Homo sapiens), Q99487; recombinant PAFAH2, FP-rhodamine activity probe; 340,000 tested, 0.99% active;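 active = inhibition above the mean over all tested compounds plus 3 SD, cut at about 30% in these data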;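 also: inhibitors block probe labeling of enzyme so polarization drops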
PAFAH1B2 inh – PAFAH1B2 enzyme inhibitors, primary screen, biochemical, fluorescence polarization, human. Platelet-activating factor acetylhydrolase IB subunit alpha2 (Homo sapiens), P68402. recombinant PAFAH1B2, FP-rhodamine activity probe. inhibition, % at 3.39 µM. 340,000 tested, 1.2% active;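 active = inhibition above the mean of all tested compounds plus 3 SD, cut at about 24% in these data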
Target sequence (P68402 whole entry, looked up): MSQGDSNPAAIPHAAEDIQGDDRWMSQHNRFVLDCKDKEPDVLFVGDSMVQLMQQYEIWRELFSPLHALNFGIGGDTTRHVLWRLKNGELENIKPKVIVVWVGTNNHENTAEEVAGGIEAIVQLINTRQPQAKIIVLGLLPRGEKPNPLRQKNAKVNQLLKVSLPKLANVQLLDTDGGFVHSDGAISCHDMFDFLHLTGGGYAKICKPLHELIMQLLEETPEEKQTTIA
Hits are given with their value; n = inactive; x = no result given.

SMILES | VIM-2 inhibitor | IMP-1 inhibitor | pPAFAH FP inh | PAFAH1B3 inh | PAFAH2 FP inh | PAFAH1B2 inh
Cc1cccc(Nc2nc(-c3c(C)nc4ccccn34)cs2)c1 | n | n | 30.4 | n | n | n
Cc1cc(OCC(=O)Nc2ccc(N3CCCC3)cc2)cc(C)c1Cl | n | n | 26.1 | n | n | n
O=C(Nc1cccc(C(=O)O)c1)/C(=C\c1ccc2c(c1)OCO2)NC(=O)c1ccccc1Cl | n | n | n | n | n | n
Nc1ccc(-c2c3ccccc3nc3ccccc23)cc1 | 9.6 | n | x | n | n | n
CCOC(=O)c1c(NC(=O)C2=COCCO2)sc2c1CCN(C(=O)OC)C2 | x | x | n | n | n | n
COC(=O)[C@]1(C)N[C@H](c2ccc(-c3ccc(OC)cc3)cc2)[C@@H]2C(=O)N(C)C(=O)[C@@H]21 | x | x | n | n | n | n
COc1cccc2c1cc1c(=O)n(CC(=O)NCCCN3CCN(C)CC3)nc(C)n12 | 10 | n | n | n | n | n
O=C1/C(=C\c2ccc(O)cc2)SC(=S)N1c1cccnc1 | n | n | n | n | n | n
CN1CCCN(C(=O)c2ccc(Cl)s2)CC1 | n | n | n | n | n | n
O=C(COC(=O)c1ccc([N+](=O)[O-])s1)NCCc1ccccc1 | x | x | n | 32 | 34 | n
O=C(O)C(Cc1ccc(OS(=O)(=O)Cc2ccccc2)cc1)NS(=O)(=O)Cc1ccccc1 (configuration not stated) | x | x | x | n | n | n
COc1ccc(-n2c(C)c(C)c3c(NCCCO)ncnc32)cc1 | n | n | x | n | n | n
COc1ccc2cc1Oc1ccc(cc1)CC1c3c(cc(OC)c4c3Oc3cc5c(cc3O4)CCNC5C2)CCN1C (configuration not stated) | n | 4.6 | n | n | n | n
CCC(=O)NC(c1ccc(C)cc1)c1cc([N+](=O)[O-])c2cccnc2c1O (configuration not stated) | n | n | 32.1 | n | n | n
O=S(=O)(Nc1cc(Sc2cccc3cccnc23)c(O)c2ccccc12)c1ccc(F)cc1 | n | n | 34 | x | x | x
O=C(COC(=O)c1ccc([N+](=O)[O-])cc1)NC1CCCC1 | n | n | n | n | n | n
O=C1/C(=C/c2ccco2)CCc2ccccc21 | n | n | n | n | n | n
Cc1ccc(CNC(=O)CCSCc2cccc(F)c2)cc1 | n | n | n | n | n | 25.1
CCc1nc(NCc2cccnc2)c2oc3ccccc3c2n1 | 11.5 | n | n | n | n | n
O=C(NCC(c1ccco1)N1CCCC1)c1cccc(NS(=O)(=O)c2ccc(Br)cc2)c1 (configuration not stated) | x | x | n | n | n | n
CC(C)CC(=NNC(=O)c1ccncc1)c1cc(Cl)ccc1O | x | x | x | n | n | 29
COc1cc(-c2csc(C)n2)ccc1O | n | n | n | n | n | n
Cn1cc(Br)c(C(=O)NN2C(=O)C3C4C=CC(C5CC45)C3C2=O)n1 (configuration not stated) | n | n | n | n | n | n
COc1cccc(NC(=O)c2ccc(N3C(=O)C4CC=CCC4C3=O)cc2)c1 (configuration not stated) | x | x | n | n | n | n
C=CCn1c(SCC(C)=O)nc2scc(-c3ccco3)c2c1=O | n | 16 | n | n | n | n
SMILES | VIM-2 inhibitor | IMP-1 inhibitor | pPAFAH FP inh | PAFAH1B3 inh | PAFAH2 FP inh | PAFAH1B2 inh
O=C(NN1C(=O)/C(=C/c2ccc(O)c([N+](=O)[O-])c2)SC1=S)c1ccccc1Cl | n | 6.0 | n | n | n | n
Cc1cc(C)n2c(Br)c(CSc3nc4ccccc4o3)nc2n1 | 9.9 | n | n | n | n | n
CCOC(=O)[C@H]1[C@H]2COc3ccc(Br)cc3[C@@H]2N2C(=O)CN(Cc3ccc(OC)cc3)C(=O)[C@@]12C | x | x | n | n | n | n
O=C(CSc1ccccc1)N/N=C/c1ccccc1O | n | n | n | n | n | 27
C[C@@H](C(=O)Nc1nc(-c2ccccn2)cs1)N1C(=O)C2CCCCC2C1=O (some centres not stated) | n | 11.4 | n | n | n | n
CCc1ccc2[nH]c(O)c(N=NC3=NC(=O)CS3)c2c1 | n | n | n | n | n | 34
COC(=O)CCCC1=CC2=CC(=O)C(C)(OC(=O)C3CCCC3)C(=O)C2=CO1 (configuration not stated) | x | x | 31.9 | n | n | n
CCOC(=O)c1cc(-c2cccnc2)nn1-c1ccccc1 | n | n | n | n | n | n
Cc1ccc(CSCCNC(=O)CCSc2ccccc2)cc1 | n | n | n | n | n | 40.9
O=C(c1ccc(CS(=O)c2cccc(Cl)c2)o1)N1CCCCCC1 (configuration not stated) | n | n | n | n | n | n
COc1ccc(S(=O)(=O)N2CCCCC2)cc1NC(=O)CN(Cc1ccco1)Cc1ccco1 | x | x | n | n | n | n
COc1ccc(C(=O)NCc2ccccc2CN2CCCC2)cc1S(=O)(=O)Nc1ccc(C)cc1 | x | x | 25 | n | n | n
O=c1cc(SCc2ccc(Cl)cc2Cl)nc[nH]1 | x | x | x | n | n | 25
CC(=O)c1ccc(OCC(=O)N2CCN(S(=O)(=O)c3ccc(C)cc3C)CC2)cc1 | n | n | 32 | n | n | n
CN1CCC(N(C)C(=O)c2ccc(Cl)c(S(=O)(=O)N3CCOCC3)c2)CC1 | x | x | x | n | n | n
Cc1cc(C)c(S(=O)(=O)/N=C2/C=C(SCC(=O)O)C(=O)c3ccccc32)cc1C | n | n | x | 37 | 30 | n
CCN1CCN(c2nc3c(C)cccn3c(=O)c2C=C(C#N)C#N)CC1 | n | n | x | n | n | n
O=C(O)C1C2C=CC(C3CC23)C1C(=O)NCCc1ccccc1 (configuration not stated) | n | n | n | n | n | n
O=C(O)c1cc([N+](=O)[O-])ccc1NCc1ccccn1 | x | x | n | n | n | n
COc1ccc(C(=O)N2C(=O)c3ccc(N)cc3C2=O)cc1 | n | 7.7 | n | n | n | n

Assay outcomes: PubChem, The Scripps Research Institute Molecular Screening Center
